pIC50: −log10 of the molar value. Activity calls are given as the source filed them. The calls are words filed in the database; no cut-off is given here. Where only a bound is given, the exact number is not on record here.

The text below walks through data of ChEMBL document CHEMBL3085696, “Aurora isoform selectivity: design and synthesis of imidazo[4,5-b]pyridine derivatives as highly selective inhibitors of Aurora-A kinase in cells” (J Med Chem, 2013).

One data set deals with HeLa. The data set is described as follows: Selectivity ratio of IC50 for aurora-B-mediated histone H3 phosphorylation at S10 in human HeLa cells to IC50 for autophosphorylation of N-terminal Myc tagged aurora-A at T288 in human HeLa cells. It counts as cell-based. In outline: (§1)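 Cells transfected with Myc-tagged Aurora-A (wild type or T217E, L215R, R220K mutants) and treated with inhibitor concentrations for 2 h. Lysed in LDS buffer; SDS-type PAGE and western blot. Blots probed for P-T288 (Aurora-A autophosphorylation) and phospho-histone H3 S10 (Aurora-B substrate). Blots quantified; IC50 derived; ratio taken as H3 IC50 over T288 IC50.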

Data set [1] concerns the target T1, Aurora kinase B (Homo sapiens, UniProt Q96GD4). The data set is described as follows: Inhibition of N-terminal Myc tagged aurora-B-mediated histone H3 phosphorylation at S10 in human HeLa cells after 2 hrs. It counts as cell-based. In outline:
as §1

Data set [2] has as its target T2, Aurora kinase A (Homo sapiens, UniProt O14965).
T2 sequence (O14965 whole entry): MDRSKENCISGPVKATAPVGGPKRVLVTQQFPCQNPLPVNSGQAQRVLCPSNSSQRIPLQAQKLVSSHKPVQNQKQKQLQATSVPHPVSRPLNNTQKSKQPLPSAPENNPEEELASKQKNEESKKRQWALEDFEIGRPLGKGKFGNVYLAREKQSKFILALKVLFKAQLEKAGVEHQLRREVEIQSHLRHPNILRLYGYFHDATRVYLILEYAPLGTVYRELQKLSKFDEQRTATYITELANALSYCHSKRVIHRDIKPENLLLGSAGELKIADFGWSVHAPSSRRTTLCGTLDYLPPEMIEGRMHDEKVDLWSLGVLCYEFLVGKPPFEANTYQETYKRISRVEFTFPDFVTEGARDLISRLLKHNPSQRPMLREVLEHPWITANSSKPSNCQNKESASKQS
The data set is described as follows: Inhibition of autophosphorylation of N-terminal Myc tagged aurora-A at T288 in human HeLa cells after 2 hrs. It counts as cell-based. The essentials:
as §1

The target in data set [3] is T1, Aurora kinase B. The data set is described as follows: Inhibition of full-length aurora-B (unknown origin) using 5FAMLRRASLG-CONH2 as substrate after 60 mins. The essentials:
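Full-length Aurora-B/INCENP complex (1 nM) incubated with 1.5 μM 5FAM-LRRASLG-CONH2 peptide and 15 μM ATP in Tris pH 7.4 buffer with NaCl, MgCl2, DTT, Tween 20. Runs 60 min at room temperature, then EDTA stop. Microfluidic mobility-shift readout of percent conversion. Duplicate 8-point curves, 0.25 pM–200 μM final. IC50 by four-parameter logistic fit.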

In data set [4] the target is T2, Aurora kinase A. The data set is described as follows: Inhibition of N-terminal HIS-tagged aurora-A (unknown origin) using 5FAM-LRRASLG-CONH2 as substrate after 60 mins. In outline:
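Aurora-A (5 nM N-terminal His-tagged) incubated with 1.5 μM 5FAM-LRRASLG-CONH2 peptide and 20 μM ATP in 50 mM Tris pH 7.4, 200 mM NaCl, 5 mM MgCl2, 2 mM DTT, 0.1% Tween 20. Runs 60 min at room temperature; EDTA stop. Microfluidic separation of product from substrate. Duplicate 8-point curves, 0.25 pM–200 μM final, 1–2% DMSO. IC50 from four-parameter logistic fit.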

The species named for another data set is Homo sapiens. The data set is described as follows: Selectivity ratio of IC50 for aurora-B (unknown origin)-mediated histone H3 phosphorylation at S10 to IC50 for autophosphorylation of N-terminal Myc tagged aurora-A at T288 (unknown origin). The essentials: as §1
Data set [5] addresses T1, Aurora kinase B. The data set is described as follows: Inhibition of N-terminal Myc tagged aurora-B (unknown origin)-mediated histone H3 phosphorylation at S10 after 2 hrs. In outline:
as §1

In data set [6] the target is T2, Aurora kinase A. The data set is described as follows: Inhibition of autophosphorylation of N-terminal Myc tagged aurora-A at T288 (unknown origin) after 2 hrs. In outline:
as §1

Data set [7] has as its target Vascular endothelial growth factor receptor 1 (Homo sapiens) (UniProt P17948). The data set is described as follows: Inhibition of VEGFR1 (unknown origin) at 1 uM. The essentials:
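110-kinase panel profiling, compounds tested at 1 μM, read as percent inhibition.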

Data set [8] deals with T3, Aurora kinase A (Homo sapiens) (UniProt O14965).
T3 sequence (whole entry): T2 sequence (O14965 whole entry)
The conditions noted are these: HCT-116, 1.5 uM.

Data set [9] deals with T1, Aurora kinase B. The conditions noted are these: HCT-116, 25 to 50 uM.
Data set [10] addresses T1, Aurora kinase B. The data set is described as follows: Inhibition of N-terminal Myc tagged aurora-B-mediated histone H3 phosphorylation at S10 in human HCT116 cells after 2 hrs. The format is cell-based, HCT-116. The essentials: (§2)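 Cells transfected with N-terminal Myc-tagged Aurora-A (wild type or T217E, L215R or R220K mutant, made by Quikchange mutagenesis), then exposed to a range of inhibitor concentrations for 2 h. Lysed in LDS sample buffer, sonicated, boiled, run on LDS-PAGE and blotted to nitrocellulose. Probed with anti-P-T288 (Aurora-A autophosphorylation) and anti-P-histone H3 S10 (Aurora-B substrate) antibodies. Blots quantified and IC50 fitted.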

Data set [11] deals with T2, Aurora kinase A. The data set is described as follows: Inhibition of autophosphorylation of N-terminal Myc tagged aurora-A at T288 in human HCT116 cells after 2 hrs. It counts as cell-based, HCT-116. The essentials: as §1
Data set [12] deals with Aurora kinase A (Homo sapiens, UniProt O14965, R220K). The data set is described as follows: Inhibition of autophosphorylation of aurora-A R220K mutant at T288 in human HCT116 cells after 2 hrs. It counts as cell-based, HCT-116. The essentials:
as §2

In data set [13] the target is Aurora kinase A (Homo sapiens, UniProt O14965, L215R). The data set is described as follows: Inhibition of autophosphorylation of aurora-A L215R mutant at T288 in human HCT116 cells after 2 hrs. The format is cell-based, HCT-116. The essentials: as §2
The target in data set [14] is Aurora kinase A (Homo sapiens, UniProt O14965, T217E). The data set is described as follows: Inhibition of autophosphorylation of aurora-A T217E mutant at T288 in human HCT116 cells after 2 hrs. It counts as cell-based, HCT-116. In outline: as §2
The target in data set [15] is T2, Aurora kinase A. The data set is described as follows: Inhibition of autophosphorylation of N-terminal Myc tagged wild type aurora-A at T288 in human HCT116 cells after 2 hrs. It counts as cell-based, HCT-116. In outline:
as §2

The nature of data set [16]: Metabolic stability in CD1 mouse liver microsomes at 10 uM after 30 mins. The conditions noted are these: read-out: Stability. It counts as ADME, Microsome. The essentials:
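Compound at 10 μM incubated with male CD1 mouse liver microsomes (1 mg/mL protein) plus NADPH 1 mM, UDPGA 2.5 mM and MgCl2 3 mM in 10 mM PBS at 37 °C, for 0 and 30 min. Controls omit cofactors. Percent remaining measured by LC/MS.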
(Liver microsomes are vesicles of endoplasmic reticulum, rich in cytochrome P450 enzymes.)

The next data set concerns Mus musculus. The data set is described as follows: Oral bioavailability in Balb/C mouse at 5 mg/kg. The format is ADME, organism-based. Particulars: in vivo. The essentials:
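Female Balb/C mice given 5 mg/kg po or iv in 10% DMSO/5% Tween 20 in saline. Terminal cardiac-puncture plasma taken at 5, 15, 30 min and 1, 2, 4, 6, 24 h. Methanol precipitation with olomoucine internal standard. Analysis by LC/MS (ESI+ MRM).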

Data set [17] is described as follows: Metabolic stability in human liver microsomes at 10 uM after 30 mins. It counts as ADME. Particulars: read-out: Stability. In outline: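 Mixed-gender pooled human liver microsomes (1 mg/mL) incubated with compound at 10 μM plus NADPH 1 mM, UDPGA 2.5 mM and MgCl2 3 mM in 10 mM PBS at 37 °C, for 0 and 30 min. Cofactor-free controls included. Percent remaining measured by LC/MS.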

T1 sequence (Q96GD4 whole entry): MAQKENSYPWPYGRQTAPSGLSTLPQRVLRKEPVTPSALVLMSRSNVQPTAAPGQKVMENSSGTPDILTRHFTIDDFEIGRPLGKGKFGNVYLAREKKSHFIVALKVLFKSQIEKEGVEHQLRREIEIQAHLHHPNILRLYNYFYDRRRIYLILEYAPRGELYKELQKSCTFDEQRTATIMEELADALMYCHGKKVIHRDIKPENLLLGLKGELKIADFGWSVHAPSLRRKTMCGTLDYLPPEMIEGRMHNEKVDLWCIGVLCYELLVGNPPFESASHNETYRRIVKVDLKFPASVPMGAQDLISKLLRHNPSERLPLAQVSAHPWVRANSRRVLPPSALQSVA
Sequence of Aurora kinase A (Homo sapiens, UniProt O14965, L215R) (O14965 whole entry I57V/L215R): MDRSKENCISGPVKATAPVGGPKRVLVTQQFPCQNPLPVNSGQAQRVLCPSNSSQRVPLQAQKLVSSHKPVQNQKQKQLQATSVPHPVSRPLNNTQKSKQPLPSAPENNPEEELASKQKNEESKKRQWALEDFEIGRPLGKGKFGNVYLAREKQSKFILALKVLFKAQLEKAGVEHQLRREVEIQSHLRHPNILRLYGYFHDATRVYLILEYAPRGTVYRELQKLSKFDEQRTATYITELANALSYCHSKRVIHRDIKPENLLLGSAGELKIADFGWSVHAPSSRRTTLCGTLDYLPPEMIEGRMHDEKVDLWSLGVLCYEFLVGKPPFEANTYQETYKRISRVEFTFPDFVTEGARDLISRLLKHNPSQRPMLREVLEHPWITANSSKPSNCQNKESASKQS
Sequence of Vascular endothelial growth factor receptor 1 (Homo sapiens) (P17948 whole entry): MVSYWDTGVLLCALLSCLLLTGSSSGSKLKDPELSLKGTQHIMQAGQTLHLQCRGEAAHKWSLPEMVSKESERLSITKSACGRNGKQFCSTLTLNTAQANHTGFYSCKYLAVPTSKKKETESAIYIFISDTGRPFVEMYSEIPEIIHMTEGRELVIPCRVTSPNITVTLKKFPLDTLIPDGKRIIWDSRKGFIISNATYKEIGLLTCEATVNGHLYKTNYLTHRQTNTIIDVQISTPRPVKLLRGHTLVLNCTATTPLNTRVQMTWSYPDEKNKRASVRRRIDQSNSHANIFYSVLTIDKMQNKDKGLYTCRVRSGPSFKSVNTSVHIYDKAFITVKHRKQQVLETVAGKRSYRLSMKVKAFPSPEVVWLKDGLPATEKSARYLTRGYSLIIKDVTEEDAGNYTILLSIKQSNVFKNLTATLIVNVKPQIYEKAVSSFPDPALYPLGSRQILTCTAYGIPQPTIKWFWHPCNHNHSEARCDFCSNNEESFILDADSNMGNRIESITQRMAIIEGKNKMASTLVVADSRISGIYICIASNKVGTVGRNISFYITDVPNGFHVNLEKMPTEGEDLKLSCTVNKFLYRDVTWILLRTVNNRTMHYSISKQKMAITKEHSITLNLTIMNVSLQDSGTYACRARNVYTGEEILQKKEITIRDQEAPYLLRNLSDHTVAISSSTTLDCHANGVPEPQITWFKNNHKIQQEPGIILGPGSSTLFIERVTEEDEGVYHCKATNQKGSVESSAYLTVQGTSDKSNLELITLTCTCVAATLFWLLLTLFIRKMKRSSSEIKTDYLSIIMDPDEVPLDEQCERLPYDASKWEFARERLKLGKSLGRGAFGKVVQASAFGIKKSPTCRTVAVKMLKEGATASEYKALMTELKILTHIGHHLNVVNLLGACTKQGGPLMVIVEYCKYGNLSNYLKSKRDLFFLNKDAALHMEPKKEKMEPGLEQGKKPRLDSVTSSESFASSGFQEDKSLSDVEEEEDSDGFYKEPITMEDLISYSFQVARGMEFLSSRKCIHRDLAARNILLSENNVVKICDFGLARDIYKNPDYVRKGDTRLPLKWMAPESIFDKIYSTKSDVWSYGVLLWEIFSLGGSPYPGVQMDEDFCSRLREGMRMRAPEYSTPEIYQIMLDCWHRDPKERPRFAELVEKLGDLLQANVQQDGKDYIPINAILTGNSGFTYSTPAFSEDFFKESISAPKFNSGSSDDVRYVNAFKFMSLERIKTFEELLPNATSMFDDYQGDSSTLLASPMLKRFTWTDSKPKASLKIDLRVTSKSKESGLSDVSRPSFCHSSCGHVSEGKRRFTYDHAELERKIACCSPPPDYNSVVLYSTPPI
Sequence of Aurora kinase A (Homo sapiens, UniProt O14965, T217E) (O14965 whole entry I57V/T217E): as the sequence (O14965 whole entry I57V/L215R) above, with R215L, T217E counted along it
Sequence of Aurora kinase A (Homo sapiens, UniProt O14965, R220K) (O14965 whole entry I57V/R220K): as the sequence (O14965 whole entry I57V/L215R) above, with R215L, R220K counted along it

The pIC50 is the IC50 on a negative log10 scale, so that one unit is a factor of ten. As to `Cc1nn(C)cc1-c1nc2c(Oc3ccc(C(=O)Nc4cccnc4)cc3)c(Cl)cnc2[nH]1`, the Ratio IC50 in the data set with HeLa was 70. The pIC50 on Aurora kinase B [1] was 4.71; against Aurora kinase A [2], 6.55; on Aurora kinase B [3], 5.78; against Aurora kinase A [4] it was 7.24.
For the molecule `COc1ccc(-c2[nH]c3ncc(Cl)cc3c2-c2cccc(CNC(C)=O)c2)cc1`, the results for the pIC50 against Aurora kinase B [3] and against Aurora kinase A [4] were 5.96 and 6.13, respectively.
In the same order, the values of `COc1ccc(-c2[nH]c3ncc(Cl)cc3c2-c2cccc(CNS(C)(=O)=O)c2)cc1` are 5.15 and 5.71.
In the same order, the values of `Cc1nn(C)cc1-c1nc2c(N3CCC[C@H](CN(C)S(C)(=O)=O)C3)c(Cl)cnc2[nH]1` are 8.05 and 8.30.
The matching figures for `CC(=O)NCc1cccc(-c2c(-c3cnn(C)c3)[nH]c3ncc(Cl)cc23)c1`: 7.01 and 6.93.
As to `Cc1nn(C)cc1-c1nc2c(Nc3ccc(C(=O)Nc4ccccc4)cc3)c(Cl)cnc2[nH]1`, in the data set listed under Homo sapiens, the Ratio IC50 was 58. The pIC50 on Aurora kinase B [5] is 4.73; at Aurora kinase A [6], 6.49; on Aurora kinase B [3], 5.38; on Aurora kinase A [4] it was 7.12.
By inhibition is commonly meant the share of the control response that was lost under treatment. Turning to `Cc1nn(C)cc1-c1nc2c(Oc3ccc(C(=O)NC4CCC4)cc3)c(Cl)cnc2[nH]1`, the inhibition in data set [7] is greater than 80%. For the same molecule, the Ratio IC50 in the data set on HeLa amounted to 346. Besides, the inhibition entry (in data set [8]; at Aurora kinase B [9]) was “Active” in each case.
As for `CC(=O)N[C@@H]1CCN(c2c(Cl)cnc3[nH]c(-c4cn(C)nc4C)nc23)C1`, the results for the negative-log IC50 (pIC50) against Aurora kinase B [3] and against Aurora kinase A [4] were 8.70 and 8.40, respectively.
With `Cc1cc(NC(=O)c2ccc(Oc3c(Cl)cnc4nc(-c5cn(C)nc5C)[nH]c34)cc2)on1`, the pIC50 is 5.31 on Aurora kinase B [10], 7.02 at Aurora kinase A [11], 6.16 against Aurora kinase B [3] and 7.15 against Aurora kinase A [4].
Take `Cc1nn(C)cc1-c1nc2c(N(C)Cc3ccccc3)c(Cl)cnc2[nH]1`: the results for the pIC50 on Aurora kinase B [3] and on Aurora kinase A [4] were 6.77 and 6.59, respectively.
The matching figures for `CC(=O)N[C@H]1CCN(c2c(Cl)cnc3[nH]c(-c4cn(C)nc4C)nc23)C1`: 7.10 and 6.57.
`Cc1nn(C)cc1-c1nc2ncc(Cl)c(Oc3ccc(C(=O)NC4CCC4)cc3)c2[nH]1`: the pIC50 on Aurora kinase A [12] is 7.38; on Aurora kinase A [13], 7.37; on Aurora kinase A [14], 5.64; on Aurora kinase A [15] it was 7.44; on Aurora kinase B [1], 4.62; against Aurora kinase A [2], 7.15. The results for the pIC50 at Aurora kinase B [3] and at Aurora kinase A [4] were 5.52 and 7.82, respectively. Also, the remaining at 0.5 h, 10 µM amounted to 28% in [16] and 22% in data set [17]. This molecule came in with a F in the data set on Mus musculus of 14%.
Regarding `Cc1nn(C)cc1-c1nc2c(N3CCC[C@H](CNS(C)(=O)=O)C3)c(Cl)cnc2[nH]1`, the figures for the pIC50 against Aurora kinase B [3] and at Aurora kinase A [4] were 8.10 and 8.30, respectively.
In the same order, the values of `Cc1nn(C)cc1-c1nc2ncc(Cl)c(Oc3ccc(C(=O)N4CCCC4)cc3)c2[nH]1` are 5.74 and 7.35.
`Cc1nn(C)cc1-c1nc2ncc(Cl)c(N3CCC[C@@H](CNS(C)(=O)=O)C3)c2[nH]1`: the pIC50 against Aurora kinase B [3] was 7.77; on Aurora kinase A [4], 8.15.
The matching figures for `Cn1cc(-c2[nH]c3ncc(Cl)cc3c2-c2cccc(CNS(C)(=O)=O)c2)cn1`: 6.36 and 6.68.
As to `Cc1nn(C)cc1-c1nc2c(Oc3ccc(C(=O)NCc4ccccc4)cc3)c(Cl)cnc2[nH]1`, the pIC50 at Aurora kinase B [3] is 5.41; against Aurora kinase A [4], 6.69.
`O=C(Nc1ccccc1)c1ccc(Oc2c(Cl)cnc3nc[nH]c23)cc1` had a pIC50 against Aurora kinase A [4] of 4.59.
On to `Cc1nn(C)cc1-c1nc2ncc(Cl)c(Oc3ccc(C(=O)Nc4ccncc4)cc3)c2[nH]1`, for which the pIC50 against Aurora kinase B [1] is 4.70; on Aurora kinase A [2], 6.24; on Aurora kinase B [3], 5.46; against Aurora kinase A [4], 6.72.
With `Cc1nn(C)cc1-c1nc2c(Oc3ccc(C(=O)Nc4ccncc4)cc3)c(Cl)cnc2[nH]1`, the Ratio IC50 with HeLa was found to be 34.
With `CC(=O)NC[C@@H]1CCN(c2c(Cl)cnc3nc(-c4cn(C)nc4C)[nH]c23)C1`, the pIC50 is 8.15 at Aurora kinase B [3] and 8.05 at Aurora kinase A [4].
`Cc1nn(C)cc1-c1nc2c(Oc3ccc(C(=O)Nc4ccccc4)cc3)ccnc2[nH]1`: the pIC50 on Aurora kinase A [4] was 6.21.
